From ChEMBL document CHEMBL4610112, “Novel Pyrrolopyridone Bromodomain and Extra-Terminal Motif (BET) Inhibitors Effective in Endocrine-Resistant ER+ Breast Cancer with Acquired Resistance to Fulvestrant and Palbociclib” (J Med Chem, 2020)

Experiments:
[1] = Toxicity in human MCF7:TAM1 cells xenografted ovariectomized athymic Nude-Foxn1 mouse assessed as adverse sign t at 50 mg/kg/day, po administered via gavage for 4 weeks; format: organism-based; settings: in vivo, 672 h
Method in brief: (§1)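 MCF-7:TAM1 tumors established in 4–6-week-old female ovariectomized athymic nude mice (nude/Foxn1) given tamoxifen 1.5 mg/mouse daily. […] Body weight tracked against pretreatment, with overt toxicity signs observed. Vehicle and tamoxifen (1.5 mg/mouse/day po) groups as comparators.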

[2] = Toxicity in human MCF7:TAM1 cells xenografted ovariectomized athymic Nude-Foxn1 mouse assessed as effect on body weight at 50 mg/kg/day, po administered via gavage for 4 weeks; format: organism-based; settings: in vivo, 672 h; method in brief: as §1
[3] = AUC in CD1 mouse at 5 mg/kg, iv by LC-MS/MS analysis; format: ADME, organism-based; settings: in vivo
Method in brief: (§2)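 HCl salt dosed to CD1 mice iv (1 mg/mL) or by oral gavage (3 mg/mL) in 30% PEG400/70% (10% HP-β-CD in water) (v/v). Blood sampled at 0, 0.0833 (iv only), 0.25, 0.5, 1, 2, 4, 8 and 24 h, n = 3 per time point. Plasma levels measured by LC/MS/MS.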

[4] = Protein binding in plasma (unknown origin); format: ADME, cell-free; settings: human
Method in brief: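 Protein binding reported as percent bound, ketoconazole as reference compound. Run by a contract lab.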

[5] = Induction of thrombocytopenia in Sprague-Dawley rat assessed as platelet count […] at 25 mg/kg, po administered via gavage daily for 10 days (reference value: […]); format: organism-based; settings: in vivo, 240 h
[6] = Cmax in CD1 mouse at 30 mg/kg, po by LC-MS/MS analysis; format: ADME, organism-based; set-up: dose 30 mg/kg, route oral; settings: in vivo; method in brief: as §2
MCF7:TAM1 = experiment: Antitumor activity against human MCF7:TAM1 cells xenografted in ovariectomized athymic Nude-Foxn1 mouse assessed as tumor growth inhibition at 30 mg/kg/day, po administered via gavage for 4 weeks relative to control; format: functional; settings: 672 h, read-out: TGI
Method in brief: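 MCF-7:Tam1 tumours established in 4–6 week old female ovariectomized athymic nude mice given daily tamoxifen 1.5 mg/mouse. […] Fulvestrant 1 (mg/mouse)/week sc. Tumour volume measured weekly by calipers as length × width² × π/6.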

CYP2A6 = CYP2A6 (Homo sapiens, UniProt P11509); experiment: Inhibition of human CYP2A6 at 10 uM; format: ADME
[7] = Intrinsic clearance in human hepatocytes assessed per million cells; format: ADME, cell-based, Hepatocyte; settings: read-out: CLH
[8] = target: Voltage-gated inwardly rectifying potassium channel KCNH2 (Homo sapiens, UniProt Q12809); experiment: Inhibition of human ERG stably expressed in HEK293 cells; format: cell-based
Method in brief: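 hERG inhibition measured in HEK293 cells stably transfected with the hERG gene, IC50 determined, dofetilide as positive control. Run by a contract lab.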

[9] = Half life in CD1 mouse at 5 mg/kg, iv by LC-MS/MS analysis; format: ADME, organism-based; settings: in vivo; method in brief: as §2
[10] = AUC in CD1 mouse at 30 mg/kg, po by LC-MS/MS analysis; format: ADME, organism-based; settings: in vivo; method in brief: as §2
[11] = Kinetic solubility of the compound in pH 7.4 PBS buffer; format: physicochemical; settings: read-out: Kinetic_solubility
Method in brief: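 Kinetic solubility in PBS at pH 7.4, progesterone as reference compound. Run by a contract lab.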

CYP2D6 = CYP2D6 (Homo sapiens, UniProt P10635); experiment: Inhibition of human CYP2D6 at 10 uM; format: ADME
[12] = Half life in human hepatocytes; format: ADME, cell-based, Hepatocyte
CYP3A4 = CYP3A4 (Homo sapiens, UniProt P08684); experiment: Inhibition of human CYP3A4 at 10 uM; format: ADME
CYP2C19 = CYP2C19 (Homo sapiens, UniProt P33261); experiment: Inhibition of human CYP2C19 at 10 uM; format: ADME
[13] = Half life in CD1 mouse at 30 mg/kg, po by LC-MS/MS analysis; format: ADME, organism-based; settings: in vivo; method in brief: as §2
[14] = Clearance in CD1 mouse at 5 mg/kg, iv by LC-MS/MS analysis; format: ADME, organism-based; settings: in vivo; method in brief: as §2
CYP2C8 = CYP2C8 (Homo sapiens, UniProt P10632); experiment: Inhibition of human CYP2C8 at 10 uM; format: ADME
CYP2C9 = CYP2C9 (Homo sapiens, UniProt P11712); experiment: Inhibition of human CYP2C9 at 10 uM; format: ADME
CYP1A2 = CYP1A2 (Homo sapiens, UniProt P05177); experiment: Inhibition of human CYP1A2 at 10 uM; format: ADME
[15] = Tmax in CD1 mouse at 30 mg/kg, po by LC-MS/MS analysis; format: ADME, organism-based; settings: in vivo
Method in brief: (§3)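 HCl salt dosed to CD1 mice in 30% PEG400/70% (10% HP-β-CD in water) (v/v), at 1 mg/mL for iv (5 mg/kg) or 3 mg/mL for oral gavage (30 mg/kg). Blood sampled at 0, 0.0833 (iv only), 0.25, 0.5, 1, 2, 4, 8 and 24 h, n = 3 per time point. Plasma levels measured by LC/MS/MS.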

[16] = Volume of distribution at steady state in CD1 mouse at 5 mg/kg, iv by LC-MS/MS analysis; format: ADME, organism-based; settings: in vivo; method in brief: as §3
[17] = Oral bioavailability in CD1 mouse at 30 mg/kg by LC-MS/MS analysis; format: ADME, organism-based; settings: in vivo; method in brief: as §3

Sequence of CYP3A4 (P08684 whole entry): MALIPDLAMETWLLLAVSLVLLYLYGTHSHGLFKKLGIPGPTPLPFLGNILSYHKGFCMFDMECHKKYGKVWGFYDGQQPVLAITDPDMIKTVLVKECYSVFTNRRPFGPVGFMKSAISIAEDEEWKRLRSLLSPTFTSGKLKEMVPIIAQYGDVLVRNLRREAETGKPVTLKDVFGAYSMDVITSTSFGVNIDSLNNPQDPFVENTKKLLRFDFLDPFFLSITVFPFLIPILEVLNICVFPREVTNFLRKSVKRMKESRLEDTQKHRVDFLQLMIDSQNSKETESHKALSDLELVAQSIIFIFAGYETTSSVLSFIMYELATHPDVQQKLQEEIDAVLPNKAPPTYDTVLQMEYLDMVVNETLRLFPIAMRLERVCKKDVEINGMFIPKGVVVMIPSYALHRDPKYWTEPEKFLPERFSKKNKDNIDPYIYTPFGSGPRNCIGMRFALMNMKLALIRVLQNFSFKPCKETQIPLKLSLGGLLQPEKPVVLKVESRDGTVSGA
Sequence of CYP1A2 (P05177 whole entry): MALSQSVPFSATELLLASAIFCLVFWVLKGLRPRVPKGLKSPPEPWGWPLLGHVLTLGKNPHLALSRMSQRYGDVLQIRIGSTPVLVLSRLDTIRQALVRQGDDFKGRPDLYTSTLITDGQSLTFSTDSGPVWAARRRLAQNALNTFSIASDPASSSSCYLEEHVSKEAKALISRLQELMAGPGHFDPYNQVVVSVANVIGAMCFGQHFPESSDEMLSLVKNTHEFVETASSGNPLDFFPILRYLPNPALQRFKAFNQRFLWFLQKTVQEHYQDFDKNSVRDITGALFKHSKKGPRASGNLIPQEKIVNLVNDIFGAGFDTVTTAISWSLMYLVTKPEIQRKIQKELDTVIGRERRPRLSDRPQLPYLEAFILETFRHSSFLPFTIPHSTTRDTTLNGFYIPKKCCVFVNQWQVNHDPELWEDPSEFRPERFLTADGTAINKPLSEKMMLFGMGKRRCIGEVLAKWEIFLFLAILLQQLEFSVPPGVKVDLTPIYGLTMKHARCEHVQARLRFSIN
Sequence of CYP2C19 (P33261 whole entry): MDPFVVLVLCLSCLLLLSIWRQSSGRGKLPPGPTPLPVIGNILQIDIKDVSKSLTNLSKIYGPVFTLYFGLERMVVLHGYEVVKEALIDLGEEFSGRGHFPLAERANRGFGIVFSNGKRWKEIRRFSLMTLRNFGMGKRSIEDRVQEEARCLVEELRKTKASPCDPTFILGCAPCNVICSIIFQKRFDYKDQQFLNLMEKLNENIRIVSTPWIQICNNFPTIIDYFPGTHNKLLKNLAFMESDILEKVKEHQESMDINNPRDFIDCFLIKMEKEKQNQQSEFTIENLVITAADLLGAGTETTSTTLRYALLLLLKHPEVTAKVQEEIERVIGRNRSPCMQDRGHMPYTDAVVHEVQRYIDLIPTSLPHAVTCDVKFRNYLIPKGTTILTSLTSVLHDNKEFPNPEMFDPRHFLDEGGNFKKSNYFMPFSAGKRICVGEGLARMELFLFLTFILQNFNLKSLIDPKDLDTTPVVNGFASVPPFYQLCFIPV
Sequence of CYP2D6 (P10635 whole entry): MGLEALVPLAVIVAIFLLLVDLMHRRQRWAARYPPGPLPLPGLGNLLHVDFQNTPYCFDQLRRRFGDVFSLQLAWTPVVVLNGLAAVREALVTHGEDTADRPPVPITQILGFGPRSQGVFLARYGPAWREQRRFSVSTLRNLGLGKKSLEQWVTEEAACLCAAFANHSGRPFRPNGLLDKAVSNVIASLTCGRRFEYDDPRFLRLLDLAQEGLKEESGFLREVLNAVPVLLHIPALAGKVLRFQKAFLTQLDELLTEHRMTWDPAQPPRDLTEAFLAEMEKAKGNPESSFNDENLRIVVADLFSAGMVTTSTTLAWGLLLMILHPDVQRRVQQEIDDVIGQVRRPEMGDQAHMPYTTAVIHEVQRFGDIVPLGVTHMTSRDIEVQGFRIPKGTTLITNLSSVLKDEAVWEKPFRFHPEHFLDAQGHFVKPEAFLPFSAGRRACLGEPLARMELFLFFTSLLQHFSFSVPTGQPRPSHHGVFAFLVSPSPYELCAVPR
Sequence of CYP2C9 (P11712 whole entry): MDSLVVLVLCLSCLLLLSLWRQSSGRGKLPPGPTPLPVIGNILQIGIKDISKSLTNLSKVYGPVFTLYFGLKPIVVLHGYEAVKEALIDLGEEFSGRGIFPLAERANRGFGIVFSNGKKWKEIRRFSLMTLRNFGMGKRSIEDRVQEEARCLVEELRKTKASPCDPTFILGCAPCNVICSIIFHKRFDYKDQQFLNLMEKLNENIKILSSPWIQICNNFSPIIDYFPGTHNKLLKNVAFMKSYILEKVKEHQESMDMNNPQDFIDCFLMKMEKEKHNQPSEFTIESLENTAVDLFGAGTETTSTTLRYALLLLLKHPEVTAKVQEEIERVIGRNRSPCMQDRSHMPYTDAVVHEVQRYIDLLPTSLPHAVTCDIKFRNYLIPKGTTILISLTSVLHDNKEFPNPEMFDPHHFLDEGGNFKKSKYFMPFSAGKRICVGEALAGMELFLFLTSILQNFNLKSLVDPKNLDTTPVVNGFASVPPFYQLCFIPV
Sequence of Voltage-gated inwardly rectifying potassium channel KCNH2 (Q12809 whole entry): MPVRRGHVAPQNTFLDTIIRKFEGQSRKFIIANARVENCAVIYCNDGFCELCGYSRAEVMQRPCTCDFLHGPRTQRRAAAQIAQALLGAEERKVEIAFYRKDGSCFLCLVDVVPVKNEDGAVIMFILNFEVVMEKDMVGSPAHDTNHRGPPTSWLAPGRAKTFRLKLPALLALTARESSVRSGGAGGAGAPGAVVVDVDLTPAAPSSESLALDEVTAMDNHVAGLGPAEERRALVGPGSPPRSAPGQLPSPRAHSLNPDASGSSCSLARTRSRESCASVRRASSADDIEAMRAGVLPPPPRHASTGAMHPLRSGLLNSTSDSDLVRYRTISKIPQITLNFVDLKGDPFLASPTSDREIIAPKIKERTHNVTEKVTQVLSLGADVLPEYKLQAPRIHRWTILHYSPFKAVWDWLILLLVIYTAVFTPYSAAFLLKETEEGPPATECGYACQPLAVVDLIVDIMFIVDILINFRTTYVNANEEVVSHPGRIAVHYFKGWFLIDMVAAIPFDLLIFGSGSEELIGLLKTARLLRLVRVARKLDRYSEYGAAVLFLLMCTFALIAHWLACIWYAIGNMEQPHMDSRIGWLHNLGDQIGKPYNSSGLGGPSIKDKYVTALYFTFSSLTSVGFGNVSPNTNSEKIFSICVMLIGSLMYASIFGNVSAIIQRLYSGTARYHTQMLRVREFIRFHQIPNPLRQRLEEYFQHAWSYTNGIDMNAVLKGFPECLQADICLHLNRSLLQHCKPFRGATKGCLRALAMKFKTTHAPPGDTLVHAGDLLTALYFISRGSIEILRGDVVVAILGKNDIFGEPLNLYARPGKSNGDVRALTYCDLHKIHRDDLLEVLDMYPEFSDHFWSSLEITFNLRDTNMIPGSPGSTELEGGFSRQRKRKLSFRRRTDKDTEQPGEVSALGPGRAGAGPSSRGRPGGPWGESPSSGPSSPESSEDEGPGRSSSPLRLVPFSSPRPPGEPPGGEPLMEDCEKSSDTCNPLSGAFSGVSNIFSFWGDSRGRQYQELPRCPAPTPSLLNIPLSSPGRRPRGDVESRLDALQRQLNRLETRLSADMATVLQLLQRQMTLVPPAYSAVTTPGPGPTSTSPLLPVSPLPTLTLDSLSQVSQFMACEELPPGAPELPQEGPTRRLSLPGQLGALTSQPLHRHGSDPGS
Sequence of CYP2A6 (P11509 whole entry): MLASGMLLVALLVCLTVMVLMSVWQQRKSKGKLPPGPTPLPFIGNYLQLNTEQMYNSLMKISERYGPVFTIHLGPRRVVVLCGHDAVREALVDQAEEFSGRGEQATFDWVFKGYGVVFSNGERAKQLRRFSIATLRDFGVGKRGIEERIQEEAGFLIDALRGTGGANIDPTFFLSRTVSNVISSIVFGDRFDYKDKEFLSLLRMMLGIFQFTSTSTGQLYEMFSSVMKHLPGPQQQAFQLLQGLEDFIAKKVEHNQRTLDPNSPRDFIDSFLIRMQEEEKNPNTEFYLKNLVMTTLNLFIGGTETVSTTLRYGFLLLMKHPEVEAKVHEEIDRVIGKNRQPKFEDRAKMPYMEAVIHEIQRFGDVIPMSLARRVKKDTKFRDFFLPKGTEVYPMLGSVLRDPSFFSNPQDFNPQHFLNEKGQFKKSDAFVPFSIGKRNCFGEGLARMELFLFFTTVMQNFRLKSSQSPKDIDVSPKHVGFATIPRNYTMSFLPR
Sequence of CYP2C8 (P10632 whole entry): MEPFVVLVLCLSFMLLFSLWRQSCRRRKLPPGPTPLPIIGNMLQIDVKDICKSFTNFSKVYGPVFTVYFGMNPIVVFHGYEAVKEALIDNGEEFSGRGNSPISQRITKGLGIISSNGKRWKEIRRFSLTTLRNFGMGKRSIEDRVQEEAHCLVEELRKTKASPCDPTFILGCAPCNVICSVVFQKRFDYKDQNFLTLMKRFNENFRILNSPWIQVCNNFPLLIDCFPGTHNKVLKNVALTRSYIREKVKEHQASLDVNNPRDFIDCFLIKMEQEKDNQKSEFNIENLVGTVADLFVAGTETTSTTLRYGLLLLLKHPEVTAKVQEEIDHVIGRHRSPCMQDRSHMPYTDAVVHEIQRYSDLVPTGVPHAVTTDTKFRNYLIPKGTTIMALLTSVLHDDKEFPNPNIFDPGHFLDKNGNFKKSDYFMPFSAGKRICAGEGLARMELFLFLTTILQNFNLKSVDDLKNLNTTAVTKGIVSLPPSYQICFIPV

For `CCS(=O)(=O)Nc1cc(-c2cn(C)c3c(=O)[nH]ccc23)cc2c1ccn2C(C)(c1ccccn1)c1ccccn1.Cl`, the Activity [1] was “Non-Toxic”, the Activity [2] was “Non-Toxic” and the AUC [3] was 3208 ng·h/mL. For the same compound, the PPB [4] was 97.98%, the platelet count [5] was 1050 10^3/µL and the Cmax [6] was 3090 ng/mL. The inhibition in vivo at 30 mg/kg/day (MCF7:TAM1) was 106%, the inhibition at 10 µM (CYP2A6) was 7.47% and the hepatocyte CLint [7] was 6.86 µL/min/1e6 cells. The IC50 [8] was 29.3 µM, the t1/2 [9] was 1.95 h and the AUC [10] was 9598 ng·h/mL. The solubility kinetic [11] was 73.4 µM, the inhibition at 10 µM (CYP2D6) was 14.5% and the t1/2 [12] was 3.37 h. The inhibition at 10 µM (CYP3A4) was 50.6%, the inhibition at 10 µM (CYP2C19) was 31.8% and the t1/2 [13] was 2.9 h. For the same compound, the clearance [14] was 25.5 mL/min/kg, the inhibition at 10 µM (CYP2C8) was 84.2% and the inhibition at 10 µM (CYP2C9) was 30.7%. It also gave an inhibition at 10 µM (CYP1A2) of 2.29%, a Tmax [15] of 0.25 h and a Vdss [16] of 1.49 L/kg. It also gave an F [17] of 49%.
